Results on one molecule are retold here after ChEMBL document CHEMBL4706499, “PTG-0861: A novel HDAC6-selective inhibitor as a therapeutic strategy in acute myeloid leukaemia” (Eur J Med Chem, 2020).

Calls of active or inactive are those of the source. No cut-off for these calls is given here.

Data set [1] concerns MV4-11. Nature of the data set: Induction of apoptosis in human MV4-11 cells assessed as early apoptotic cells at 4 microM measured after 18 hrs by Annexin V/Propidium iodide stain based Flow cytometry assay (reference value: 1.7%). In kind it is functional.
Data set [2] deals with MM1.S. The experiment in a line: Cytotoxicity against human MM1.S cells measured after 72 hrs by spectrophotometer method. In kind it is functional, cell-based.
A short description of data set [3]: Half life in CD1 mouse at 20 mg/kg, ip measured after 24 hrs by LC/MS/MS method. The settings on record: in vivo. In kind it is ADME, organism-based.
A short description of data set [4]: Apparent permeability across apical to basolateral side in human Caco2 cells measured after 2 hrs by LC-MS/MS method. In kind it is ADME, cell-based. Particulars: Caco-2. Summed up:
(§1)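 Bidirectional Caco-2 permeability was measured as Papp in the apical-to-basolateral and basolateral-to-apical directions. The efflux ratio was calculated from the two directional Papp values.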

Data set [5] in a line: Apparent permeability across basolateral to apical side in human Caco2 cells measured after 2 hrs by LC-MS/MS method. The data set is classed as ADME, cell-based. The settings on record: Caco-2. Summed up: as §1
Data set [6] in a line: Glutathione reactivity at pH 7.4 assessed as compound remaining measured after 60 mins by LC-MS/MS method. The data set is classed as physicochemical. The settings on record: glutathione solution, read-out: Stabilty.
For data set [7], the system named is MV4-11. Nature of the data set: Induction of apoptosis in human MV4-11 cells assessed as early apoptotic cells at 2 microM measured after 18 hrs by Annexin V/Propidium iodide stain based Flow cytometry assay (reference value: 1.7%). The data set is classed as functional.
Data set [8] can be described thus: Toxicity in CD-1 mouse assessed as changes in body weight at 20 mg/kg, po measured after 5 days. The data set is classed as organism-based. The settings on record: in vivo, 120 h, time 5 day.
Data set [9] concerns the target T1, Histone deacetylase 6 (Danio rerio, UniProt F8W4B7).
T1 sequence (F8W4B7 whole entry): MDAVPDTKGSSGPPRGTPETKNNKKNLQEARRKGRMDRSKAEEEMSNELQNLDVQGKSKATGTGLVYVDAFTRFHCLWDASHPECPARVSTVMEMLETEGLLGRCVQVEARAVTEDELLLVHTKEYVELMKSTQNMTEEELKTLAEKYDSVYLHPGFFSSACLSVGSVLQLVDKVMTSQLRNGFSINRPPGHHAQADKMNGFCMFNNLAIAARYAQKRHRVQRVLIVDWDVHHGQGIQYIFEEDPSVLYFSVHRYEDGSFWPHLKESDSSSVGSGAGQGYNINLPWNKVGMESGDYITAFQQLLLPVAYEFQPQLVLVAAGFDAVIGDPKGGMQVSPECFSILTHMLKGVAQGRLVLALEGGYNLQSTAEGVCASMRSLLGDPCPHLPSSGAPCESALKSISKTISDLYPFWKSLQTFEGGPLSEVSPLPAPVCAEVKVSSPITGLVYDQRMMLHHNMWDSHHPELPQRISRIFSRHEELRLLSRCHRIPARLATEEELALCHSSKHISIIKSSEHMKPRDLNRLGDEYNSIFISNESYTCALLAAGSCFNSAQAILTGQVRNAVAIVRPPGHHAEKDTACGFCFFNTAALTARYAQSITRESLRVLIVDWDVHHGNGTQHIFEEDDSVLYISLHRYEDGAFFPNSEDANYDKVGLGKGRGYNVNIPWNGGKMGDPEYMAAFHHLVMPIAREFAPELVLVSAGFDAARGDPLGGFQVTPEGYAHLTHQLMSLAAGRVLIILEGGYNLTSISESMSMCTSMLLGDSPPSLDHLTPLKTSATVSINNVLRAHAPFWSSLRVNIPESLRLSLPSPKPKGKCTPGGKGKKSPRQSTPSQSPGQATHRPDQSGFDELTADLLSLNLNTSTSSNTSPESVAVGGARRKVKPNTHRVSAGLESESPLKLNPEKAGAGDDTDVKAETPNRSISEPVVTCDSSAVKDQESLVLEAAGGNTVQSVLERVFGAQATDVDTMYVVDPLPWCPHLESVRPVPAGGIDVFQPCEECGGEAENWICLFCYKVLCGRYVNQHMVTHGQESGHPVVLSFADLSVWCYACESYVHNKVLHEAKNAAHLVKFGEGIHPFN
Nature of the data set: Inhibition of N-terminal 6 His-SUMO tagged Zebrafish HDAC6 CD2 domain expressed in Escherichia coli BL21(DE3) RILP pretreated for 10 mins before FITC-M344 addition and measured after 10 mins by fluorescence polarization competition assay.

In data set [10] the target is T2, Protein deacetylase HDAC6 (Homo sapiens) (UniProt Q9UBN7).
T2 sequence (whole entry): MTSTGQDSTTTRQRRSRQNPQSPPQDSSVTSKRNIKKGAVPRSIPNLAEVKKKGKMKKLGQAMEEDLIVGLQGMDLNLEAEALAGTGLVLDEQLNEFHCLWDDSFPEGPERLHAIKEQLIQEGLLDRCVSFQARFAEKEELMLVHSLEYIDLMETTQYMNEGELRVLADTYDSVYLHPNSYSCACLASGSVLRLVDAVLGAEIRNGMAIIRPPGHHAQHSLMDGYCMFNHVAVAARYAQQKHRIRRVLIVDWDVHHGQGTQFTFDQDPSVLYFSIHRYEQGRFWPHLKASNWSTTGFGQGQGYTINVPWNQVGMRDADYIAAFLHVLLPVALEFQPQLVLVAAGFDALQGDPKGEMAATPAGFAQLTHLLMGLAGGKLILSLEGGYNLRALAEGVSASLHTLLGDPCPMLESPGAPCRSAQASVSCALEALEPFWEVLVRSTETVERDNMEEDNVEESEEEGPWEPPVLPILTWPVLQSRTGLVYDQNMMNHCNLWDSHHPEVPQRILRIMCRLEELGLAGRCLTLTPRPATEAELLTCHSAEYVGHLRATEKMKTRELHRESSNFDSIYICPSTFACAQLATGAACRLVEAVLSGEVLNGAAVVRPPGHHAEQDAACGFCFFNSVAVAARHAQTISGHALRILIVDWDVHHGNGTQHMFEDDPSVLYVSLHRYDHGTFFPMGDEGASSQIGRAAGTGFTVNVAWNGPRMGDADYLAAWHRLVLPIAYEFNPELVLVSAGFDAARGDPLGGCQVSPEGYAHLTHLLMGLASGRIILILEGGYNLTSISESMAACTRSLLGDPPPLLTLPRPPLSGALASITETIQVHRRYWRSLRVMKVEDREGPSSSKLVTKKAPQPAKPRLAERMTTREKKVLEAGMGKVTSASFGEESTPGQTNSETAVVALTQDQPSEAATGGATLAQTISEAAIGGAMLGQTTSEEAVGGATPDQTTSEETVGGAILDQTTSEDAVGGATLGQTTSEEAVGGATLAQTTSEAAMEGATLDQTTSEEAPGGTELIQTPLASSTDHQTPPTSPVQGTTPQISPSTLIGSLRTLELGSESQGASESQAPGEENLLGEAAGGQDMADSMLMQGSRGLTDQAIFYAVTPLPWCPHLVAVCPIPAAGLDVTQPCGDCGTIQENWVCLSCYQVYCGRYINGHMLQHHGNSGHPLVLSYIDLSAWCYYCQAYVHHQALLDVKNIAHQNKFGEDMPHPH
Nature of the data set: Inhibition of HDAC6 in human MV4-11 cells assessed as increase in acetylation of alpha tubulin at 0.5 uM measured after 6 hrs by Western blot assay relative to histone H3 acetylation. The data set is classed as cell-based. Put shortly:
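MV4-11 cells were exposed to a range of concentrations for 6 h. Protein extracts were run on SDS-PAGE and immunoblotted for acetylated α-tubulin, acetylated histone H3 and acetylated histone H4, with HSC70 as the loading reference. A representative blot of three independent experiments is shown.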

`O=C(NO)c1ccc(CNC(=O)c2c(F)c(F)c(F)c(F)c2F)cc1`: the figures for the Activity in data set [1], in data set [7] and in data set [8] were 18%, 7.73% and “Non-Toxic”, respectively. Also, the IC50 is 1900 nM in [2] and 74 nM in data set [9]. The molecule also showed a half-life in [3] of 15 min. Also, the Papp A→B at 2 h in [4] turned out to be 1.33 ×10⁻⁶ cm/s. Besides, in data set [5], the Papp B→A at 2 h was determined as 0.94 ×10⁻⁶ cm/s. Also, the remaining at 1 h in data set [6] is 98%. Moreover, the inhibition result in data set [10] was “Active”.
